In brackets after ≈: the same amount, converted by molar mass.
Experiments:
[1] = Kinetic solubility of the compound at pH 1.5 at room temperature; type: physicochemical; details: buffer, read-out: Kinetic_solubility
In short: (§1)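 Kinetic solubility measured from DMSO stock solutions at room temperature. Assay run at the pH named in each line.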

[2] = Apparent permeability of the compound by PAMPA assay; type: ADME
In short: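 Passive permeability measured in a PAMPA assay.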

[3] = biological target: T1, Metabotropic glutamate receptor 3 (Homo sapiens, UniProt Q14832); test: Positive allosteric modulation of mGlu3 receptor assessed as potentiation of glutamate-induced calcium mobilization; type: functional
T1 sequence (Q14832 whole entry): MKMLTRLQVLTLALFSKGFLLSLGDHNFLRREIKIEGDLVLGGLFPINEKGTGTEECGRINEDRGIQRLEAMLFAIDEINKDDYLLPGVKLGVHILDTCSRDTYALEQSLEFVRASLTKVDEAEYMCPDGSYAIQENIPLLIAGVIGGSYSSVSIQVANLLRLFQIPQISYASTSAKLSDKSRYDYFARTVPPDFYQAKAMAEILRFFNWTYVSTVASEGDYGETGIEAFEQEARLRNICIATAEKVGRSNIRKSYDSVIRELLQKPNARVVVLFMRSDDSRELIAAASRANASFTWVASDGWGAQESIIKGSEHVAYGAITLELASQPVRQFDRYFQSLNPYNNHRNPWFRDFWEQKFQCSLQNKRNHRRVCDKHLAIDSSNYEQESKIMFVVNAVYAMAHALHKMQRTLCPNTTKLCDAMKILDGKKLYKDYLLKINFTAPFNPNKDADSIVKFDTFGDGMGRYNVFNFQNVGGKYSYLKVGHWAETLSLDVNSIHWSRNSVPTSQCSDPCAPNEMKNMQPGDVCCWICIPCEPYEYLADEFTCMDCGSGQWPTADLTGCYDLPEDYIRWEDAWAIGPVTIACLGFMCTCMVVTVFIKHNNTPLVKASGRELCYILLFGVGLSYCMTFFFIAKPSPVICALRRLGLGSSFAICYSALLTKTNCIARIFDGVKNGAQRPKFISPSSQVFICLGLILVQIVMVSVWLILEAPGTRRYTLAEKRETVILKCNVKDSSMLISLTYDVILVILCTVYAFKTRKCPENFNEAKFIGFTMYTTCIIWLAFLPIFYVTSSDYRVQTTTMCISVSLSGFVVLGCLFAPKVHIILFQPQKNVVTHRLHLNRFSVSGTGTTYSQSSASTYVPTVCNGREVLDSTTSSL

[4] = biological target: T1, Metabotropic glutamate receptor 3; test: Negative allosteric modulation of mGlu3 receptor
[5] = Fraction unbound in rat plasma; type: ADME, cell-free
[6] = biological target: T2, Metabotropic glutamate receptor 5 (Homo sapiens, UniProt P41594); test: Negative allosteric modulation of mGlu5 receptor
T2 sequence (P41594 whole entry): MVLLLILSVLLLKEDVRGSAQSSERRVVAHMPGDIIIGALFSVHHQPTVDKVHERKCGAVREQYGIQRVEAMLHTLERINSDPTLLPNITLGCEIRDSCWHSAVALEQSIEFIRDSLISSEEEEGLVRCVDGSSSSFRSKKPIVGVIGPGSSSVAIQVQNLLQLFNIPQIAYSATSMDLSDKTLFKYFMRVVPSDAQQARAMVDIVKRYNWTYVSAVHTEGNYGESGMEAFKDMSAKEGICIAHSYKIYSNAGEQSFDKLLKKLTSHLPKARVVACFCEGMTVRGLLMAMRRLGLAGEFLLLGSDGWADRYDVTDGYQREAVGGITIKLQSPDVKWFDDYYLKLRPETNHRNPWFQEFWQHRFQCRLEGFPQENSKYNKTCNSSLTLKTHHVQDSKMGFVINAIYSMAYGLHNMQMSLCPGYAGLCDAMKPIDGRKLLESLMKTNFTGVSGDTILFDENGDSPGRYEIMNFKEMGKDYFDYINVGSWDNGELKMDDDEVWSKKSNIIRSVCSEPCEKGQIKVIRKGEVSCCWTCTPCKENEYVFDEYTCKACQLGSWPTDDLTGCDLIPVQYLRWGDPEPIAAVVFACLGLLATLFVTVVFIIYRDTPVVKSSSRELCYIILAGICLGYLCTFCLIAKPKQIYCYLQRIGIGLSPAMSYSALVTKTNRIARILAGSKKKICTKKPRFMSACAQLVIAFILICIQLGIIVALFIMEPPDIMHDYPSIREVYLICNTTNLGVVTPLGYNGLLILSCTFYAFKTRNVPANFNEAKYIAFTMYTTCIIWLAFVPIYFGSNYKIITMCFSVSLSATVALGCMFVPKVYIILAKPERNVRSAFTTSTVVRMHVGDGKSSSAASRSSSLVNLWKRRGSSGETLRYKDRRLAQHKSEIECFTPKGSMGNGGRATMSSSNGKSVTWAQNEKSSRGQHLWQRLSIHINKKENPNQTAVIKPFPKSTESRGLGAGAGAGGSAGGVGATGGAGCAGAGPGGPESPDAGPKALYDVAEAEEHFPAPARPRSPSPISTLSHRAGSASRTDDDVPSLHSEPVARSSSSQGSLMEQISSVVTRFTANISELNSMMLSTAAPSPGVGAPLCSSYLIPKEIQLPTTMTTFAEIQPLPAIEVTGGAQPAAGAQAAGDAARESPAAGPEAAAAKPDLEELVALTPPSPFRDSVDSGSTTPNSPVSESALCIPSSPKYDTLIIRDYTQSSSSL

[7] = Lipophilicity, log D of the compound at pH 7.4; type: physicochemical; details: buffer
[8] = Plasma protein binding in rat; type: ADME, cell-free; details: read-out: PPB (converted)
[9] = Plasma protein binding in human; type: ADME, cell-free; details: read-out: PPB (converted)
[10] = Kinetic solubility of the compound at pH 7.4 at room temperature; type: physicochemical; details: buffer, read-out: Kinetic_solubility; in short: as §1
[11] = biological target: T3, Metabotropic glutamate receptor 1 (Homo sapiens, UniProt Q13255); test: Positive allosteric modulation of mGlu1 receptor assessed as potentiation of glutamate-induced calcium mobilization; type: functional
T3 sequence (Q13255 whole entry): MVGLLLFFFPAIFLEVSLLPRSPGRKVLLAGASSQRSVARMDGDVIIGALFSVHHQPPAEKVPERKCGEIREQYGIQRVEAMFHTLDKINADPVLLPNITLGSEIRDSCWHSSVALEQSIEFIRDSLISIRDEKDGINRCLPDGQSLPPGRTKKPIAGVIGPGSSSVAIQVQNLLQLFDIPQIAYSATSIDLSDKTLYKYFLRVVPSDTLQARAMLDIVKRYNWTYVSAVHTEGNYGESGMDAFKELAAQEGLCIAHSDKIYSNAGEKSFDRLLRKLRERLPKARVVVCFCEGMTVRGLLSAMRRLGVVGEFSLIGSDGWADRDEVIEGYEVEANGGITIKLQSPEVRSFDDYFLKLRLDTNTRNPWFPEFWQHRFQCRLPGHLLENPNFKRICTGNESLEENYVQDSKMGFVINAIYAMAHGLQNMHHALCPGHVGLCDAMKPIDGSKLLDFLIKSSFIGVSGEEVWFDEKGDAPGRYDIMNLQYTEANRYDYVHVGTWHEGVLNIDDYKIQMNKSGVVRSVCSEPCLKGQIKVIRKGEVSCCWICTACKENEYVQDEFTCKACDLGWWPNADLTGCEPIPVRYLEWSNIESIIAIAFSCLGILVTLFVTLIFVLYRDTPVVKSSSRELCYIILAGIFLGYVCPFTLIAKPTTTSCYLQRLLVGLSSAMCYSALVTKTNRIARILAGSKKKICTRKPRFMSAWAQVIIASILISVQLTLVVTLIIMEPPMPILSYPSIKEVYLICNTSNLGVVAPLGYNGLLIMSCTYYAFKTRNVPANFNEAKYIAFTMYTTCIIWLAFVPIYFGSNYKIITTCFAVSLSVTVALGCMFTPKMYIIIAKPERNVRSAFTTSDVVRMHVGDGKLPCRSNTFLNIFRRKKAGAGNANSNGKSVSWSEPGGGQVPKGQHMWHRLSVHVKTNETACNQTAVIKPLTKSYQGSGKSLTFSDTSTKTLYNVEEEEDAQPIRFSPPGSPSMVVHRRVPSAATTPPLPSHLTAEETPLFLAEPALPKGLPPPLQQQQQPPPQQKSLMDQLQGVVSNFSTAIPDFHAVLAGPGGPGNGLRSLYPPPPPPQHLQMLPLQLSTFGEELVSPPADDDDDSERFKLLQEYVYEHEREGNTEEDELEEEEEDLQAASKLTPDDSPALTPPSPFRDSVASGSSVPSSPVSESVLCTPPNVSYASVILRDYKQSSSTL

[12] = Intrinsic clearance in rat microsomes; type: ADME, Microsome
In short: (§2)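 Intrinsic clearance measured in rat and human liver microsomes. Hepatic blood flow references given as 20 mL/min for rat and 1.5 L/min for human.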

[13] = biological target: T4, Metabotropic glutamate receptor 7 (Homo sapiens, UniProt Q14831); test: Positive allosteric modulation of mGlu7 receptor assessed as potentiation of glutamate-induced calcium mobilization; type: functional
T4 sequence (Q14831 whole entry): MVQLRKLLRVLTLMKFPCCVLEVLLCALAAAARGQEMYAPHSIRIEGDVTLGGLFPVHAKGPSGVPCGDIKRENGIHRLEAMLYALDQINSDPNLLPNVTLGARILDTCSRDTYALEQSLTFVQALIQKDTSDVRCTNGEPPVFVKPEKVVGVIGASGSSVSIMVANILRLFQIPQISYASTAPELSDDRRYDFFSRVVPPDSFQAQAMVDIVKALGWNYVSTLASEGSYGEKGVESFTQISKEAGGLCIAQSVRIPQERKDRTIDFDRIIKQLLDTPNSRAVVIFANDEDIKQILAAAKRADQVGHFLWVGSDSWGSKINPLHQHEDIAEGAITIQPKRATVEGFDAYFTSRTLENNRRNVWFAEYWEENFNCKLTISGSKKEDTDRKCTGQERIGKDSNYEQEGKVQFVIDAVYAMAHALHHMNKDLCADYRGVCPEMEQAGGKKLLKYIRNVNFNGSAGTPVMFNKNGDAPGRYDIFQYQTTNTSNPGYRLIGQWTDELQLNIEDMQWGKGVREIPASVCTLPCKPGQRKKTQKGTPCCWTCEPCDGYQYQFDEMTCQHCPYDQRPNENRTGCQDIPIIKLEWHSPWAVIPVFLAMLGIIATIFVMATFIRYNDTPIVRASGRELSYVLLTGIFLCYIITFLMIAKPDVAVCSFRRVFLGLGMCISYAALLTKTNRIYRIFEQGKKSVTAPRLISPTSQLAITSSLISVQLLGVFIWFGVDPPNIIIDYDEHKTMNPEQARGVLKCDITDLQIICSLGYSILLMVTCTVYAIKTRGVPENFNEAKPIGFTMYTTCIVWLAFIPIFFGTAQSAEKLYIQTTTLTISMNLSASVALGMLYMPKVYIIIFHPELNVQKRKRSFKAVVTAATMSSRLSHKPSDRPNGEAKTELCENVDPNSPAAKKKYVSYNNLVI

[14] = tested on: P-gp (MDR1); test: Apparent permeability from basolateral to apical side of dog MDCK cells expressing human MDR1 by P-gp substrate assay; type: ADME, cell-based, Canis lupus familiaris
In short: (§3)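 MDCK cells transfected with human MDR1, used as a P-gp substrate assay. Permeability measured in both directions, apical-to-basolateral and basolateral-to-apical. The efflux ratio is taken as B→A over A→B.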

[15] = tested on: P-gp (MDR1); test: Apparent permeability from apical to basolateral side of dog MDCK cells expressing human MDR1 by P-gp substrate assay; type: ADME, cell-based, Canis lupus familiaris; in short: as §3
[16] = Drug uptake in Sprague-Dawley rat brain at 10 mg/kg, po after 1 hr; type: ADME, organism-based; set-up: dose 10 mg/kg, route oral; details: read-out: Drug uptake
In short: (§4)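 Sprague-Dawley rats given 10 mg/kg orally as a suspension in 20% aqueous hydroxypropyl-β-cyclodextrin. Plasma and brain levels taken at 1 h post-dose. Brain/plasma ratio derived from these levels.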

[17] = biological target: T5, Metabotropic glutamate receptor 4 (Homo sapiens, UniProt Q14833); test: Positive allosteric modulation of human mGlu4 receptor expressed in BHK cells assessed as potentiation of glutamate-induced calcium mobilization after 1 hr by FLIPR assay; type: functional, cell-based
In short: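 Stable BHK line co-expressing human mGlu4 and murine Gα15, plated on poly-D-lysine 24 h ahead. Cells loaded 1 h at 37 °C, 5% CO2 with Calcium 3 dye in HBSS/20 mM HEPES pH 7.4, 0.1% BSA, 2.5 mM probenecid. Test agent added with an EC20 glutamate challenge. Peak fluorescence change read by FLIPR and fitted to the Hill equation. At least two independent runs in duplicate, means reported.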

[18] = biological target: T2, Metabotropic glutamate receptor 5; test: Positive allosteric modulation of mGlu5 receptor assessed as potentiation of glutamate-induced calcium mobilization; type: functional
[19] = biological target: T6, Metabotropic glutamate receptor 2 (Homo sapiens, UniProt Q14416); test: Positive allosteric modulation of mGlu2 receptor assessed as potentiation of glutamate-induced calcium mobilization; type: functional
T6 sequence (Q14416 whole entry): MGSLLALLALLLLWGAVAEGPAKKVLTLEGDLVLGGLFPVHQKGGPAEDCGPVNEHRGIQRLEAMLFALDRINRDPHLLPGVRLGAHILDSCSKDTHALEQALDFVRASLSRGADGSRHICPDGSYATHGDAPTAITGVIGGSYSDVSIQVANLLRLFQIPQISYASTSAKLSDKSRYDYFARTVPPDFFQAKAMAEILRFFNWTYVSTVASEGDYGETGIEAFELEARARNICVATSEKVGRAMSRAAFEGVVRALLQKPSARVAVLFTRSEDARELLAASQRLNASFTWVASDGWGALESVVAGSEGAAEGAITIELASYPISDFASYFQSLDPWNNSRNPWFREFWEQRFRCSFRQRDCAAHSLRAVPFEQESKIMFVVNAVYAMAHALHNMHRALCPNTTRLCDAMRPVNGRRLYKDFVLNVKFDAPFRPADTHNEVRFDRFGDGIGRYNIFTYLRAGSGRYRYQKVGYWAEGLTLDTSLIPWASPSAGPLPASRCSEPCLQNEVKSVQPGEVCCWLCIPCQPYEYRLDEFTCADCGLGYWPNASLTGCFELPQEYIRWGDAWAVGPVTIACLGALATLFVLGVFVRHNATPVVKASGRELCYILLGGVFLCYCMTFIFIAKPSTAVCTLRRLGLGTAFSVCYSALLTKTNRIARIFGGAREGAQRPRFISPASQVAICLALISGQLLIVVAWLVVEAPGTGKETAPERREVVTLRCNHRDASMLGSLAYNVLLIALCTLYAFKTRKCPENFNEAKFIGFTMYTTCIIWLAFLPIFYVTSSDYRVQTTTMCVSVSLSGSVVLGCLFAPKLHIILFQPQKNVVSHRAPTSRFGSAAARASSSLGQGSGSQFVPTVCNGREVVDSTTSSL

[20] = Intrinsic clearance in human microsomes; type: ADME, Microsome; in short: as §2
[21] = Plasma concentration in Sprague-Dawley rat at 10 mg/kg, po after 1 hr; type: ADME, organism-based; set-up: dose 10 mg/kg, route oral; in short: as §4
[22] = biological target: T6, Metabotropic glutamate receptor 2; test: Negative allosteric modulation of mGlu2 receptor
[23] = Fraction unbound in rat brain; type: ADME, tissue-based
In short: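 Brain free fraction determined by dialysis of rat brain homogenate.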

[24] = Ratio of drug level in brain to plasma of Sprague-Dawley rat at 10 mg/kg, po after 1 hr; type: ADME, organism-based; set-up: dose 10 mg/kg, route oral; details: read-out: BPR; in short: as §4
[25] = biological target: T3, Metabotropic glutamate receptor 1; test: Negative allosteric modulation of mGlu1 receptor
[26] = biological target: T4, Metabotropic glutamate receptor 7; test: Negative allosteric modulation of mGlu7 receptor
[27] = biological target: T5, Metabotropic glutamate receptor 4; test: Positive allosteric modulation of human mGlu4 receptor expressed in BHK cells assessed as potentiation of glutamate-induced response after 1 hr by FLIPR assay relative to glutamate; type: cell-based
In short: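 BHK cells stably co-expressing human mGlu4 and murine G-protein […], grown in DMEM at 37 °C, 5% CO₂. Cells seeded 24 h before assay, then loaded with Calcium 3 no-wash dye in HBSS/HEPES pH 7.4 with 0.1% BSA and 2.5 mM probenecid for 1 h at 37 °C. FLIPR calcium read after stimulation with EC₂₀ glutamate plus compound. Emax is percent of maximal glutamate response. Mean of ≥2 independent duplicate experiments.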

[28] = Drug uptake in Sprague-Dawley rat cerebrospinal fluid at 10 mg/kg, sc after 1 hr
[29] = Fraction unbound in human plasma; type: ADME, cell-free

Row | solubility kinetic [1] [µM] | Papp [2] [×10⁻⁶ cm/s] | EC50 [3] [µM] | IC50 [4] [µM] | fraction unbound [5] | IC50 [6] [µM] | logD [7] | fraction unbound [8] | fraction unbound [9] | solubility kinetic [10] [µM] | EC50 [11] [µM] | CL [12] [mL/min] | EC50 [13] [µM] | Papp B→A [14] [×10⁻⁶ cm/s] | Papp A→B [15] [×10⁻⁶ cm/s] | concentration at 1 h [16] [ng/g] | EC50 [17] [µM] | CL [20] [L/min] | concentration at 1 h [21] [ng/mL] | fraction unbound [23] | Compound | other results
1 | 240 (≈ 68 µg/mL) | 9.4 | > 10 | > 10 | 0.011 | > 10 | 5 | 0.011 | 0.006 | 1.2 (≈ 0.34 µg/mL) | > 10 | 36 | > 10 | 13 | 24 | 200 | 0.009 | 10 | 259 | 0.0043 | c1ccc(Nc2nc3c(s2)CCCc2[nH]ncc2-3)nc1 | EC50 [18]: > 10 µM; EC50 [19]: > 10 µM; IC50 [22]: > 10 µM; Kp at 1 h [24]: 0.8; IC50 [25]: > 10 µM; IC50 [26]: > 10 µM
2 | 220 (≈ 59.3 µg/mL) | 3 | > 10 | > 10 | 0.023 | > 10 | 4 | 0.023 | 0.008 | 0.1 (≈ 0.0269 µg/mL) | > 10 | 37 | > 10 | 7.7 | 22 | 517 | 0.22 | 5.6 | 987 | 0.0043 | c1ccc(Nc2nc3c(s2)CCc2[nH]ncc2-3)nc1 | EC50 [18]: > 10 µM; EC50 [19]: > 10 µM; IC50 [22]: > 10 µM; Kp at 1 h [24]: 0.5; IC50 [25]: > 10 µM; IC50 [26]: > 10 µM
3 | 100 (≈ 28.4 µg/mL) | 1.5 | > 10 | > 10 | 0.006 | > 10 | 3.8 | 0.006 | 0.031 | 3 (≈ 0.853 µg/mL) | > 10 | 92 | > 10 | 21 | 33 | 3.1 | 0.007 | 9 | 0.7 | 0.016 | c1cnc(Nc2nc3c(s2)CCCc2[nH]ncc2-3)nc1 | EC50 [18]: > 10 µM; EC50 [19]: > 10 µM; IC50 [22]: > 10 µM; IC50 [25]: > 10 µM; IC50 [26]: > 10 µM
4 | 220 (≈ 53.5 µg/mL) | 32.9 | – | – | 0.092 | – | 3.1 | – | – | 120 (≈ 29.2 µg/mL) | – | 61 | – | – | – | 744 | 0.41 | 11 | 766 | 0.014 | c1ccc(Nc2nc(-c3cn[nH]c3)cs2)nc1 | Emax [27]: 72%; concentration at 1 h [28]: 52 ng/mL; fraction unbound [29]: 0.035; Kp at 1 h [24]: 1

— ChEMBL document CHEMBL1828519, “Tricyclic thiazolopyrazole derivatives as metabotropic glutamate receptor 4 positive allosteric modulators” (J Med Chem, 2011)
